Experimental data as given in ChEMBL document CHEMBL5705890, “Antitumor activity of an allosteric inhibitor of centromere-associated protein-E” (Proc Natl Acad Sci U S A, 2010).

How the values were obtained:
786-0 = test: Anticancer activity against human 786-0 cells assessed as cell growth inhibition measured after 72 hrs by DAPI staining based analysis; type: functional
Procedure, shortened: (§1)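 Cells were seeded and, after 24 h, DNA content was read as T0. Cells were then exposed to varying drug concentrations for a further 72 h (T72). Fixed cells were DAPI-stained and DNA content measured by automated imaging. T72 values were normalized to T0. GI50 is the concentration giving 50% growth inhibition between T0 and Ymax, obtained by curve fitting.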

RL95-2 = test: Anticancer activity against human RL95-2 cells assessed as cell doubling measured for 72 hrs by DAPI staining based analysis; type: functional
HPAF-II = test: Anticancer activity against human HPAF-II cells assessed as cell doubling measured for 72 hrs by DAPI staining based analysis; type: functional
SW756 = test: Anticancer activity against human SW756 cells assessed as cell doubling measured for 72 hrs by DAPI staining based analysis; type: functional
Y79 = test: Anticancer activity against human Y79 cells assessed as cell growth inhibition measured after 72 hrs by DAPI staining based analysis; type: functional
[1] = Anticancer activity against human SCC-13 cells assessed as cell doubling measured for 72 hrs by DAPI staining based analysis; type: functional
RPMI-8226 = test: Anticancer activity against human RPMI-8226 cells assessed as cell doubling measured for 72 hrs by DAPI staining based analysis; type: functional
SW1417 = test: Anticancer activity against human SW1417 cells assessed as cell growth inhibition measured after 72 hrs by DAPI staining based analysis; type: functional
SK-N-DZ = test: Anticancer activity against human SK-N-DZ cells assessed as cell growth inhibition measured after 72 hrs by DAPI staining based analysis; type: functional
MX1 [2] = test: Antitumor activity against human MX1 cells in xenograft model assessed as tumor growth delay at 125 mg/kg relative to control; type: functional
RPMI-6666 = test: Anticancer activity against human RPMI-6666 cells assessed as cell doubling measured for 72 hrs by DAPI staining based analysis; type: functional
A549 = test: Antitumor activity against human A549 cells in xenograft model assessed as difference between median time to endpoint time of treated versus control group at 62.5 mg/kg; type: functional
SNU-5 = test: Anticancer activity against human SNU-5 cells assessed as cell doubling measured for 72 hrs by DAPI staining based analysis; type: functional
COLO 205 = test: Anticancer activity against human COLO 205 cells assessed as cell growth inhibition measured after 72 hrs by DAPI staining based analysis; type: functional
Procedure, shortened: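 Cells were seeded, and DNA content at 24 h after seeding (T0) was read by imaging of fixed, DAPI-stained cells. Cells were then exposed to a range of drug concentrations for a further 72 h (T72) and DNA content was read again. T72 values were normalized to T0, and GI50 was taken from curve fits as the concentration giving 50% growth inhibition relative to T0 and Ymax.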

HOS = test: Anticancer activity against human HOS cells assessed as cell growth inhibition measured after 72 hrs by DAPI staining based analysis; type: functional
[3] = Toxicity in mouse xenografted with human COLO 205 cells at 500 mg/kg, ip administered three doses daily on 2 consecutive weeks; type: organism-based; conditions: in vivo, 336 h, time 2 weeks
RL = test: Anticancer activity against human RL cells assessed as cell doubling measured for 72 hrs by DAPI staining based analysis; type: functional
ST486 = test: Anticancer activity against human ST486 cells assessed as cell growth inhibition measured after 72 hrs by DAPI staining based analysis; type: functional
SW1783 = test: Anticancer activity against human SW1783 cells assessed as cell doubling measured for 72 hrs by DAPI staining based analysis; type: functional
SHP77 [4] = test: Anticancer activity against human SHP77 cells assessed as cell growth inhibition measured after 72 hrs by DAPI staining based analysis; type: functional
HCT-116 = test: Anticancer activity against human HCT-116 cells assessed as cell doubling measured for 72 hrs by DAPI staining based analysis; type: functional
[5] = Anticancer activity against human KPL-1 cells assessed as cell doubling measured for 72 hrs by DAPI staining based analysis; type: functional
U-251 = test: Anticancer activity against human U-251 cells assessed as cell doubling measured for 72 hrs by DAPI staining based analysis; type: functional
UMUC3 = test: Anticancer activity against human UM-UC-3 cells assessed as cell growth inhibition measured after 72 hrs by DAPI staining based analysis; type: functional
[6] = Anticancer activity against human SKO-007 cells assessed as cell growth inhibition measured after 72 hrs by DAPI staining based analysis; type: functional
A673 = test: Anticancer activity against human A673 cells assessed as cell doubling measured for 72 hrs by DAPI staining based analysis; type: functional
HT-29 = test: Antitumor activity against human HT-29 cells in xenograft model assessed as difference between median time to endpoint time of treated versus control group at 125 mg/kg; type: functional
NCI-H292 = test: Anticancer activity against human NCI-H292 cells assessed as cell doubling measured for 72 hrs by DAPI staining based analysis; type: functional
HuT78 = test: Anticancer activity against human HuT78 cells assessed as cell growth inhibition measured after 72 hrs by DAPI staining based analysis; type: functional
CWR22R = test: Anticancer activity against human 22Rv1 cells assessed as cell doubling measured for 72 hrs by DAPI staining based analysis; type: functional
SHP77 [7] = test: Anticancer activity against human SHP77 cells assessed as cell doubling measured for 72 hrs by DAPI staining based analysis; type: functional
SW 954 = test: Anticancer activity against human SW 954 cells assessed as cell growth inhibition measured after 72 hrs by DAPI staining based analysis; type: functional
MCF7 = test: Anticancer activity against human MCF7 cells assessed as cell growth inhibition measured after 72 hrs by DAPI staining based analysis; type: functional
A-431 = test: Anticancer activity against human A-431 cells assessed as cell growth inhibition measured after 72 hrs by DAPI staining based analysis; type: functional; procedure, shortened: as §1
SNU-475 = test: Anticancer activity against human SNU-475 cells assessed as cell growth inhibition measured after 72 hrs by DAPI staining based analysis; type: functional
[8] = biological target: Centromere-associated protein E (Mus musculus, UniProt Q6RT24); test: Binding affinity to wild-type mouse CENP-E assessed as inhibition constant
Centromere-associated protein E, sequence (Q6RT24 whole entry): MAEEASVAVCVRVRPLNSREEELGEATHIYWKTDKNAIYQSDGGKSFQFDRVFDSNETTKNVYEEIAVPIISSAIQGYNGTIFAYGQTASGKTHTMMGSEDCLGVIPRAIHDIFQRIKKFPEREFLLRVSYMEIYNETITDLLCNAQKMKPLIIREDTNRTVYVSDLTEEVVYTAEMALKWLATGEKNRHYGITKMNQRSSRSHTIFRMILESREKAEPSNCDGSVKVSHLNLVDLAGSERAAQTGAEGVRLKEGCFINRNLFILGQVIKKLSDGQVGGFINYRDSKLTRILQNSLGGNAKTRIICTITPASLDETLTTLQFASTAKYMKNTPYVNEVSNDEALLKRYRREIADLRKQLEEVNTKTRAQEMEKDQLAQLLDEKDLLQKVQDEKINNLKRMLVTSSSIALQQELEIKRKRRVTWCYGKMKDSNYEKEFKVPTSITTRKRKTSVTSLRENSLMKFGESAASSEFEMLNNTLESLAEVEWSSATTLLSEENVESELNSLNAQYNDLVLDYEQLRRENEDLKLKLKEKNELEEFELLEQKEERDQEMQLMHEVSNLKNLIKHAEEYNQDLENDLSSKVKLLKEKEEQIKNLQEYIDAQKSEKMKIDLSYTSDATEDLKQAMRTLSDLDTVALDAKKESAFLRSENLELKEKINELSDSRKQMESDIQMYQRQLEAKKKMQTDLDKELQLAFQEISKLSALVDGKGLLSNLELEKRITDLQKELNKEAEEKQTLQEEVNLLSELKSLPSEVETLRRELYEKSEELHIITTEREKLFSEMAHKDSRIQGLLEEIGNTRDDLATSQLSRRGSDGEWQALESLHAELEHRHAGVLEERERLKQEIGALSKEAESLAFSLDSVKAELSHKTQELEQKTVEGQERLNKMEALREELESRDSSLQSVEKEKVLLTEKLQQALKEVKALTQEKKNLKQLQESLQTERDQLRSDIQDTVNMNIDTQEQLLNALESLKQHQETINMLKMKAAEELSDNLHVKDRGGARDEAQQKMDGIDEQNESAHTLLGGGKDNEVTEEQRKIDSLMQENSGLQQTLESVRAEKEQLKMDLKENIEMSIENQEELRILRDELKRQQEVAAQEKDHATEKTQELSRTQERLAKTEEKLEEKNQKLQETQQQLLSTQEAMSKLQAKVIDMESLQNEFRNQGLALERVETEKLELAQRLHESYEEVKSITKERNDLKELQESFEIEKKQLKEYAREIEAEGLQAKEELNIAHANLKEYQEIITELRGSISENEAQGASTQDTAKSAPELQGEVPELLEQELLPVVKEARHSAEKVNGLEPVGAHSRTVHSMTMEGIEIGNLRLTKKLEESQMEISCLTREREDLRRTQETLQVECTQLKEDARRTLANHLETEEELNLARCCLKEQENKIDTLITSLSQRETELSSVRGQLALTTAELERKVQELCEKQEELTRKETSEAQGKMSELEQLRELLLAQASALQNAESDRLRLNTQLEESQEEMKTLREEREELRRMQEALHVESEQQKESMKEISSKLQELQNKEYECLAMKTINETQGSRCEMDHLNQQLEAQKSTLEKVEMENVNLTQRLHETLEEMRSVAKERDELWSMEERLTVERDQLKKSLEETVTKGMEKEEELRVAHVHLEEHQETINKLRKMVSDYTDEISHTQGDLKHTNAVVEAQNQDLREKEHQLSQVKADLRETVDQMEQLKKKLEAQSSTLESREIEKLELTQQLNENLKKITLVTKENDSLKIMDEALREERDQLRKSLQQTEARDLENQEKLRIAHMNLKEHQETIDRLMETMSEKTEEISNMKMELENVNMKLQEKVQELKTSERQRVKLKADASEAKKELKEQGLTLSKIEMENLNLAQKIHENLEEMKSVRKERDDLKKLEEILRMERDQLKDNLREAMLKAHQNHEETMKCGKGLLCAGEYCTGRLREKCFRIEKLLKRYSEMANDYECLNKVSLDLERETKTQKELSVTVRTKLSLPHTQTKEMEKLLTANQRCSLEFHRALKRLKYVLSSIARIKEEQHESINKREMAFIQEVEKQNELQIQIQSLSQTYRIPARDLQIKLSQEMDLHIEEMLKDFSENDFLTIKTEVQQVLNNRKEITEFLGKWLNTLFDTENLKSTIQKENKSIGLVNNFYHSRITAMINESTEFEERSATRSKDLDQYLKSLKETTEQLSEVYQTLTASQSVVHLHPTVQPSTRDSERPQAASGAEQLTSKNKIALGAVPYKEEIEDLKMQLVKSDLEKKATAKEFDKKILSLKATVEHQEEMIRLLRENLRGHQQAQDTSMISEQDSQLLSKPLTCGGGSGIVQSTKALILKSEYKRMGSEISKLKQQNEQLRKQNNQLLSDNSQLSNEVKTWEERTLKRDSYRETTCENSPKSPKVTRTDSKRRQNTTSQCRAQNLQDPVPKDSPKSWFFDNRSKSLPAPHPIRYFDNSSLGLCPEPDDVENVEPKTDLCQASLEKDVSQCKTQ

DU-4475 = test: Anticancer activity against human DU-4475 cells assessed as cell growth inhibition measured after 72 hrs by DAPI staining based analysis; type: functional
Procedure, shortened: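 Cells seeded, DAPI-stained DNA content of fixed cells read by imaging 24 h after seeding (T0), and again after a further 72 h exposure to a range of drug concentrations (T72). T72 values were normalized to T0. Curve fits gave the concentration producing 50% growth inhibition relative to T0 and Ymax (GI50).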

COLO 320DM = test: Anticancer activity against human COLO 320DM cells assessed as cell doubling measured for 72 hrs by DAPI staining based analysis; type: functional
MX1 [9] = test: Antitumor activity against human MX1 cells in xenograft model assessed as difference between median time to endpoint time of treated versus control group at 62.5 mg/kg; type: functional
MX1 [10] = test: Antitumor activity against human MX1 cells in xenograft model assessed as tumor growth delay at 62.5 mg/kg relative to control; type: functional

CC(C)Oc1ccc(C(=O)N[C@H](CNC(=O)CN(C)C)Cc2ccc(-c3cn4cccc([C@H](C)O)c4n3)cc2)cc1Cl [GSK-923295A]
GI50 (786-0): 45 nM
Activity (RL95-2): 2.48
Activity (HPAF-II): 2.42
Activity (SW756): 2.36
GI50 (Y79): 70 nM
Activity [1]: 3.39
Activity (RPMI-8226): 1.96
GI50 (SW1417): 29 nM
GI50 (SK-N-DZ): 69 nM
Activity (MX1 [2]): 26%
Activity (RPMI-6666): 1.99
Time (A549): 3.7 days
Activity (SNU-5): 1.47
GI50 (COLO 205): 25 nM
GI50 (HOS): 27 nM
Activity [3]: Non-Toxic
Activity (RL): 3.17
GI50 (ST486): 26 nM
Activity (SW1783): 1.47
GI50 (SHP77 [4]): 86 nM
Activity (HCT-116): 4.11
Activity [5]: 2.47
Activity (U-251): 3.04
GI50 (UMUC3): 23 nM
GI50 [6]: 60 nM
Activity (A673): 2
Time (HT-29): 18 days
Activity (NCI-H292): 2.2
GI50 (HuT78): 40 nM
Activity (CWR22R): 2.46
Activity (SHP77 [7]): 2.04
GI50 (SW 954): 22 nM
GI50 (MCF7): 29 nM
GI50 (A-431): 21 nM
GI50 (SNU-475): 26 nM
Ki [8]: 67 nM
GI50 (DU-4475): 147 nM
Activity (COLO 320DM): 3.85
Time (MX1 [9]): 1.4 days
Activity (MX1 [10]): 5%
